Experimental data from different studies.
Lines come from different studies, so protocols differ.
AMY2: Pancreatic alpha-amylase (AMY2, Sus scrofa, UniProt P00690)
SIRT2: NAD-dependent protein deacetylase sirtuin-2 (SIRT2, Homo sapiens, UniProt Q8IXJ6)
HSD11B2: 11-beta-hydroxysteroid dehydrogenase type 2 (HSD11B2, Homo sapiens, UniProt P80365)
Maoa: Amine oxidase [flavin-containing] A (Maoa, Rattus norvegicus, UniProt P21396)
Hydroxyacylglutathione hydrolase, mitochondrial: Hydroxyacylglutathione hydrolase, mitochondrial (Homo sapiens, UniProt Q16775)

Compound	target	test	setting	inhibition [%]
Cc1noc(NS(=O)(=O)c2ccc(N=NN(O)c3ccccc3)cc2)c1C	AMY2	enzyme activity, inhibitor	300 µg/mL	73.7
CCCCCCCCCCCCNC(=S)NCCCC[C@H](NC(=O)OCc1ccccc1)C(=O)N[C@@H](Cc1c[nH]c2ccccc12)C(=O)N[C@@H](CC(N)=O)C(N)=O	SIRT2	enzyme activity, inhibitor	100 µM	16
Cc1ccc(N(O)N=Nc2ccc(S(=O)(=O)Nc3onc(C)c3C)cc2)cc1	AMY2	enzyme activity, inhibitor	180 µg/mL	42.1
COc1cc(C=CC(=O)CC(c2ccc([N+](=O)[O-])cc2)n2ccnc2)ccc1O (centres unmarked)	AMY2	enzyme activity, inhibitor, absorbance	5 µg/mL	75.6
CCC(C)(C)C(=O)O[C@H]1C[C@@H](C)C=C2C=C[C@H](C)[C@H](CC[C@@H]3C[C@@H](O)CC(=O)O3)[C@H]21	HSD11B2	enzyme activity, inhibitor	20 µM, lysate	< 40
Oc1cccc(Nc2nc(-c3ccc(F)cc3F)cs2)c1	Maoa	cell-free assay	10 µM	14.4
CN(O)N=Nc1ccc(S(=O)(=O)Nc2nccs2)cc1	AMY2	enzyme activity, inhibitor	60 µg/mL	26.3
CCCCCCCCCCCCCC(=O)NNCCC[C@H](NC(=O)OCc1ccccc1)C(=O)N[C@@H](Cc1c[nH]c2ccccc12)C(=O)NC(C)C	SIRT2	enzyme activity, inhibitor	100 µM	19
Cc1noc(NS(=O)(=O)c2ccc(N=NN(C)O)cc2)c1C	AMY2	enzyme activity, inhibitor	120 µg/mL	42.1
CC(=S)NCCCC[C@H](NC(=O)OCc1ccccc1)C(=O)N[C@@H](Cc1c[nH]c2ccccc12)C(=O)N[C@@H](CCCCN)C(N)=O	SIRT2	enzyme activity, inhibitor	1 µM	36
O=C(c1ccc(Cl)cc1)N(Cc1ccccc1)C1CCCCC1	Maoa	cell-free assay	10 µM	5.1
COc1cc(C=Cc2cc(-c3ccccc3)nc(O)n2)ccc1O	AMY2	enzyme activity, inhibitor, absorbance	1.25 µg/mL	58.1
Cc1ccc(N(O)N=Nc2ccc(S(=O)(=O)Nc3cc(C)on3)cc2)cc1	AMY2	enzyme activity, inhibitor	240 µg/mL	68.4
CCCCCCCCCCC[C@@H](C[C@@H]1OC(=O)[C@H]1CCCCCC)OC(=O)[C@H](CC(C)C)NC=O	Pancreatic triacylglycerol lipase (PNLIP, Sus scrofa, UniProt P00591)	enzyme activity, inhibitor, absorbance	50 µg/mL	92.2
CC/C(=N\NC(=O)NCc1cccc(O)c1)c1ccc(O)c(C)c1O	Fibroblast growth factor receptor 3 (FGFR3, Homo sapiens, UniProt P22607, V555L)	enzyme activity, inhibitor	0.1 µM	-0.1
COc1cc(C=Cc2cc(-c3ccc(N(C)C)cc3)nc(O)n2)ccc1O	AMY2	enzyme activity, inhibitor, absorbance	2.5 µg/mL	60
CN(C)CCCN1c2ccccc2Sc2ccc(Cl)cc21	HSD11B2	enzyme activity, inhibitor	20 µM, lysate	< 40
CCCN(O)N=Nc1ccc(S(=O)(=O)Nc2cc(C)on2)cc1	AMY2	enzyme activity, inhibitor	240 µg/mL	57.9
O=C(NC1CCC1)[C@H](Cc1c[nH]c2ccccc12)NC(=O)[C@H](CCCCNC(=S)NCc1n[nH]c(=S)o1)NS(=O)(=O)c1cccc(F)c1	SIRT2	enzyme activity, inhibitor	30 µM	11
C[C@H]1O[C@H](O[C@H]2[C@H](O)[C@@H](O)[C@@H](O[C@H]3[C@H](O)[C@@H](O)C(O)O[C@@H]3CO)O[C@@H]2CO)[C@H](O)[C@@H](O)[C@@H]1N[C@H]1C=C(CO)[C@@H](O)[C@H](O)[C@H]1O (some centres unmarked)	AMY2	enzyme activity, inhibitor	150 µg/mL	84.7
CCCCCCCCCCCCNC(=O)CCCCC[C@H](NC(=O)OCc1ccccc1)C(=O)N[C@@H](Cc1c[nH]c2ccccc12)C(=O)NC(C)C	SIRT2	enzyme activity, inhibitor	100 µM	29
O=C(NC1CCC1)[C@H](Cc1c[nH]c2ccccc12)NC(=O)[C@H](CCCCNC(=S)NCCn1nn[nH]c1=O)NS(=O)(=O)c1cccc(F)c1	SIRT2	enzyme activity, inhibitor	100 µM	8
CN(CCOc1ccc(CC2SC(=O)NC2=O)cc1)c1ccccn1 (centres unmarked)	HSD11B2	enzyme activity, inhibitor	20 µM, lysate	< 40
COc1cc(C=CC(=O)CC(c2ccc(N(C)C)cc2)n2ccnc2)ccc1O (centres unmarked)	AMY2	enzyme activity, inhibitor, absorbance	5 µg/mL	77
c1ccc(CN(CCN(Cc2ccccn2)Cc2ccccn2)Cc2ccccn2)nc1	Hydroxyacylglutathione hydrolase, mitochondrial	cell-free assay	100 µM	47.6
O=C1CC(CCNC(=S)NCCCC[C@H](NS(=O)(=O)c2cccc(F)c2)C(=O)N[C@@H](Cc2c[nH]c3ccccc23)C(=O)NC2CCC2)=NO1	SIRT2	enzyme activity, inhibitor	10 µM	9
O=C(O)CN1CCN(CC(=O)O)CCN(CC(=O)O)CC1	Hydroxyacylglutathione hydrolase, mitochondrial	cell-free assay	100 µM	0.85
Cc1cccc(N(O)N=Nc2ccc(S(=O)(=O)Nc3onc(C)c3C)cc2)c1	AMY2	enzyme activity, inhibitor	240 µg/mL	52.6
CC(=S)NCCCC[C@H](NC(=O)OCc1ccccc1)C(=O)N[C@@H](Cc1c[nH]c2ccccc12)C(=O)N[C@@H](CCCNC(=N)N)C(N)=O	SIRT2	enzyme activity, inhibitor	1 µM	20
